“Also recorded” adds a separate entry of the source. Non-standard residues stand in square brackets, D forms with d. No end group written: not given here. Hyp = O=C(O)[C@@H]1C[C@@H](O)CN1
Key:
[1] = system: 3T3 cells; assay type: cell-based, mouse
[2] = target: the molecule itself; experiment: crystal structure
[3] = system: 3T3 cells; experiment: Cytotoxicity assay; assay type: cell-based, mouse; settings: CCK-8, up to 1 mg/ml, Fig. 4D
Procedure, shortened: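 Mouse fibroblast BALB 3T3 cells were exposed to a recombinant collagen III tandem-repeat protein or collagen-derived peptides at concentrations up to 1000 μg/ml. Viability was read with CCK-8 following the manufacturer's manual. CC50 was the intended read-out.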

Molecule: C1P: native hCOL3A1 peptide, Gly483-Pro512 (GERGAPGFRGPAGPNGIPGEKGPAGERGAP)
- cell adhesion activity (relative cell adhesion rate) [1]: the most potent cell adhesion activity; also recorded: much stronger cell adhesion activity than that of Type I collagen

Molecule: bovine serum albumin [BSA, reference compound]
- cell adhesion activity (relative cell adhesion rate) [1]: no significant adhesion activity

Molecule: P[Hyp]GP[Hyp]GP[Hyp]GFRGPAGPNGIPGP[Hyp]GP[Hyp]GP[Hyp]G [host-guest peptide C3Pa, (Pro-Hyp-Gly)3-FRGPAGPNGIPG-(Pro-Hyp-Gly)3]
- stoichiometry N [2]: 3

B1: T16: recombinant 480aa protein, 16 tandem repeats of the triple-helix fragment of hCOL3A1, Gly483-Pro512 (C1P) (protein)
chain: GERGAPGFRGPAGPNGIPGEKGPAGERGAPGERGAPGFRGPAGPNGIPGEKGPAGERGAPGERGAPGFRGPAGPNGIPGEKGPAGERGAPGERGAPGFRGPAGPNGIPGEKGPAGERGAPGERGAPGFRGPAGPNGIPGEKGPAGERGAPGERGAPGFRGPAGPNGIPGEKGPAGERGAPGERGAPGFRGPAGPNGIPGEKGPAGERGAPGERGAPGFRGPAGPNGIPGEKGPAGERGAPGERGAPGFRGPAGPNGIPGEKGPAGERGAPGERGAPGFRGPAGPNGIPGEKGPAGERGAPGERGAPGFRGPAGPNGIPGEKGPAGERGAPGERGAPGFRGPAGPNGIPGEKGPAGERGAPGERGAPGFRGPAGPNGIPGEKGPAGERGAPGERGAPGFRGPAGPNGIPGEKGPAGERGAPGERGAPGFRGPAGPNGIPGEKGPAGERGAPGERGAPGFRGPAGPNGIPGEKGPAGERGAP
modifications: left off: thioredoxin, end not stated, state not stated
- cytotoxicity [3]: No obvious cytotoxicity
- cell adhesion activity (relative cell adhesion rate) [1]: very strong cell adhesion activity

— paper PMC7092849 (Biochemical and Biophysical Research Communications, 2018)
